Series [1] is described as follows: Solubility of the compound. It counts as physicochemical.
Series [2] has as its target T1, Low molecular weight protein-tyrosine phosphatase A (Mycobacterium tuberculosis) (UniProt P9WIA1).
T1 sequence (whole entry): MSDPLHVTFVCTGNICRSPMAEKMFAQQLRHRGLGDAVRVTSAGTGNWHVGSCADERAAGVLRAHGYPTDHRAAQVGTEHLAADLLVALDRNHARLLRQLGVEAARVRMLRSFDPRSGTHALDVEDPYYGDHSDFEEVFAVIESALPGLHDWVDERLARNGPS
As to the kind of experiment: Inhibition of Mycobacterium tuberculosis PTP-A using p-nitrophenyl phosphate as substrate at 25 uM measured for 10 mins by spectrofluorimetry. A digest of the protocol:
(§1)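 Single-point screen at 25 μM final compound, added from 1.0 × 10−3 M DMSO stock, with recombinant Mtb PtpA or PtpB (0.4 μg/μL final) in 20 mM imidazole pH 7.0 with 40 mM pNPP. Reaction started by adding enzyme. p-Nitrophenol release read at 410 nm every min for 10 min at 37 °C. Residual activity was taken from the absorbance difference between 6 and 2 min; two experiments, each in triplicate.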

Series [3] has as its target T2, Phosphotyrosine-protein phosphatase PTPB (Mycobacterium tuberculosis) (UniProt P96830).
T2 sequence (whole entry): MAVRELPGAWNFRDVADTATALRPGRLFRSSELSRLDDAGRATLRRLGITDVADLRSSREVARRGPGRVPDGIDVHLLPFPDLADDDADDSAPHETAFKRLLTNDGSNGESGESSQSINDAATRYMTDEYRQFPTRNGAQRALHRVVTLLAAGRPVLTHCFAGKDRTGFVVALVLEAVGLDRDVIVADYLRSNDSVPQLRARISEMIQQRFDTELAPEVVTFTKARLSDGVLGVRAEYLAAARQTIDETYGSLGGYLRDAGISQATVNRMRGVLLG
Briefly: Inhibition of Mycobacterium tuberculosis PTP-B using p-nitrophenyl phosphate as substrate at 25 uM measured for 10 mins by spectrofluorimetry. A digest of the protocol:
as §1

This note sets out measurements from ChEMBL document CHEMBL1944567, “Synthesis, biological evaluation, and molecular modeling of chalcone derivatives as potent inhibitors of Mycobacterium tuberculosis protein tyrosine phosphatases (PtpA and PtpB)” (J Med Chem, 2012).

By inhibition is commonly meant the drop in the measured response relative to a control, in per cent. A low value points to little suppression.

In the case of `O=C(/C=C/c1ccc(Cl)c(C(F)(F)F)c1)c1ccc2c(c1)OCO2`, the solubility result in series [1] was “soluble”. Further, the inhibition in series [2] and in series [3] was 0% each time.
`COc1cc(OC)c(OC)cc1/C=C/C(=O)c1ccc2ccccc2c1`: the solubility entry in series [1] is recorded as “soluble”. Moreover, the inhibition in series [2] was 7%; in series [3], 0%.
In the case of `O=C1COc2ccc(C(=O)/C=C/c3ccc4ccccc4c3)cc2N1`, in series [1], the solubility entry was “soluble”. Also, the inhibition is 0% in series [2] and 24% in series [3].
`COc1cc(/C=C/C(=O)c2ccc3ccccc3c2)ccc1OCc1ccccc1`: the solubility result in series [1] was “soluble”. The inhibition in series [2] was 5%; in series [3], 0%.
In the case of `O=C(/C=C/c1cccc(Cl)c1)c1ccc2c(c1)OCO2`, the solubility entry in series [1] is “soluble”. Also, the inhibition in series [2] was 23%; in series [3], 0%.
Taken in the same sequence, the figures for `COc1cccc(C(=O)/C=C/c2ccc3ccccc3c2)c1` were “soluble”, 0% and 0%.
Taken in the same sequence, the figures for `Cc1ccc(/C=C/C(=O)c2ccc3ccccc3c2)cc1` were “soluble”, 8% and 28%.
On to `O=C(/C=C/c1cccs1)c1ccc2c(c1)OCO2`, for which the solubility entry in series [1] is reported as “soluble”. Besides, the inhibition is 7% in series [2] and 0% in series [3].
For the molecule `O=C(/C=C/c1ccccc1Cl)c1ccc2c(c1)OCO2`, the solubility result in series [1] is given as “soluble”. In addition, the inhibition in series [2] is 5%; in series [3] it was 0%.
Taken in the same sequence, the figures for `COc1cc(OC)c(C(=O)/C=C/c2ccc3c(c2)OCO3)cc1OC` were “soluble”, 8% and 29%.
With `COc1cc(OC)c(/C=C/C(=O)c2ccc3c(c2)OCO3)c(OC)c1`, in series [1], the solubility result was “soluble”. Further, the inhibition came out at 5% in series [2] and 0% in series [3].
Taken in the same sequence, the figures for `Cc1ccc(/C=C/C(=O)c2ccc3c(c2)OCO3)cc1` were “soluble”, 14% and 0%.
Taken in the same sequence, the figures for `COc1ccc(OC)c(/C=C/C(=O)c2ccc3ccccc3c2)c1` were “soluble”, 22% and 0%.
Taken in the same sequence, the figures for `O=C(/C=C/c1cc2ccccc2nc1Cl)c1ccc2c(c1)OCO2` were “soluble”, 19% and 0%.
As to `O=C(/C=C/c1ccc2c(c1)OCO2)c1ccc2ccccc2c1`, in series [1], the solubility entry was “soluble”. In addition, the inhibition in series [2] was 13%; in series [3] it was 0%.
With `COc1cc(/C=C/C(=O)c2ccc3c(c2)OCO3)ccc1O`, in series [1], the solubility result is listed as “soluble”. Moreover, the inhibition in series [2] and in series [3] was 0% throughout.
Take `O=C(/C=C/c1cccc(Br)c1)c1ccc2c(c1)OCO2`: in series [1], the solubility result is “soluble”. Besides, the inhibition in series [2] amounted to 5%; in series [3], 0%.
Turning to `O=C(/C=C/c1ccc(Cl)c(Cl)c1)c1ccc2ccccc2c1`, in series [1], the solubility entry is “soluble”. For the same molecule, the inhibition in series [2] stood at 11%; in series [3], 28%.
Taken in the same sequence, the figures for `COc1ccc2nc(Cl)c(/C=C/C(=O)c3ccc4ccccc4c3)cc2c1` were “soluble”, 22% and 17%.
Consider `O=C(/C=C/c1cc(Cl)cc(Cl)c1)c1ccc2ccccc2c1`, for which, in series [1], the solubility result was “soluble”. In addition, the inhibition was 19% in series [2] and 29% in series [3].
As to `COc1cc(/C=C/C(=O)c2ccc(Cl)s2)ccc1OCc1ccccc1`, the solubility entry in series [1] is “soluble”. Besides, the inhibition stood at 5% in series [2] and 19% in series [3].
With `O=C(/C=C/c1ccc(C(F)(F)F)cc1)c1ccc2c(c1)OCO2`, the solubility entry in series [1] is given as “soluble”. In addition, the figures for the inhibition in series [2] and in series [3] were 7% and 0%, respectively.
Regarding `O=C(/C=C/c1ccc2c(c1)OCO2)c1ccc2c(c1)OCO2`, in series [1], the solubility entry is recorded as “soluble”. In addition, the inhibition stood at 6% in series [2] and 0% in series [3].
Taken in the same sequence, the figures for `COc1cc(OC)cc(C(=O)/C=C/c2ccc3ccccc3c2)c1` were “soluble”, 0% and 10%.
For the molecule `O=C(/C=C/c1cccs1)c1ccc2ccccc2c1`, the solubility entry in series [1] is recorded as “soluble”. In addition, the inhibition in series [2] worked out at 15%; in series [3], 0%.
Taken in the same sequence, the figures for `O=C(/C=C/c1c(Cl)cccc1Cl)c1ccc2ccccc2c1` were “soluble”, 16% and 0%.
Take `COc1ccc(/C=C/C(=O)c2ccc3c(c2)OCO3)cc1OC`: in series [1], the solubility result is reported as “soluble”. Further, the inhibition in series [2] is 19%; in series [3] it was 0%.
Taken in the same sequence, the figures for `O=C(/C=C/c1ccc(-c2ccccc2[N+](=O)[O-])o1)c1ccc2c(c1)OCO2` were “soluble”, 19% and 10%.
Taken in the same sequence, the figures for `O=C(/C=C/c1cccc(Cl)c1)c1ccc2ccccc2c1` were “soluble”, 7% and 0%.
On to `O=C(/C=C/c1ccc2ccccc2c1)c1ccc(Cl)c(Cl)c1`, for which, in series [1], the solubility entry is “soluble”. For the same molecule, the figures for the inhibition in series [2] and in series [3] were 9% and 18%, respectively.
Taken in the same sequence, the figures for `O=C(/C=C/c1ccc2ccccc2c1)c1cc(Cl)ccc1Cl` were “soluble”, 0% and 20%.
As to `O=C(/C=C/c1cccc([N+](=O)[O-])c1)c1ccc2ccccc2c1`, in series [1], the solubility entry is on record as “soluble”. Also, the figures for the inhibition in series [2] and in series [3] were 12% and 7%, respectively.
Turning to `O=C(/C=C/c1ccc(Br)cc1)c1ccc2ccccc2c1`, the solubility entry in series [1] is recorded as “soluble”. In addition, the inhibition in series [2] is 8%; in series [3], 24%.
Taken in the same sequence, the figures for `O=C(/C=C/c1ccccc1F)c1ccc2ccccc2c1` were “soluble”, 23% and 0%.
Taken in the same sequence, the figures for `O=C(/C=C/c1ccccc1Cl)c1ccc2ccccc2c1` were “soluble”, 0% and 13%.
Taken in the same sequence, the figures for `N#Cc1ccc(/C=C/C(=O)c2ccc3ccccc3c2)cc1` were “soluble”, 21% and 20%.
Regarding `CCCCOc1ccc(/C=C/C(=O)c2ccc3ccccc3c2)cc1`, the solubility result in series [1] was “soluble”. Further, the inhibition came to 8% in series [2] and 17% in series [3].
In the case of `O=C(/C=C/c1ccc(-c2ccccc2[N+](=O)[O-])o1)c1ccc2ccccc2c1`, in series [1], the solubility result is on record as “soluble”. The figures for the inhibition in series [2] and in series [3] were 9% and 7%, respectively.
In the case of `COc1ccc(OC)c(C(=O)/C=C/c2ccc(OCc3ccccc3)c(OC)c2)c1`, the solubility result in series [1] was “soluble”. Further, the inhibition is 12% in series [2] and 16% in series [3].
Taken in the same sequence, the figures for `O=C(/C=C/c1cccc(Br)c1)c1ccc2ccccc2c1` were “soluble”, 0% and 20%.
Taken in the same sequence, the figures for `COc1cccc(OC)c1/C=C/C(=O)c1ccc2c(c1)OCO2` were “soluble”, 4% and 0%.
Taken in the same sequence, the figures for `O=C(/C=C/c1ccccc1)c1ccc2ccccc2c1` were “soluble”, 4% and 16%.
For the molecule `CN(C)c1ccc(/C=C/C(=O)c2ccc3c(c2)OCO3)cc1`, the solubility result in series [1] is “soluble”. For the same molecule, the inhibition worked out at 10% in series [2] and 0% in series [3].
In the case of `O=C(/C=C/c1cccc(C(F)(F)F)c1)c1ccc2ccccc2c1`, the solubility result in series [1] is “soluble”. Besides, the inhibition turned out to be 24% in series [2] and 0% in series [3].
`O=C(/C=C/c1ccc(F)cc1)c1ccc2c(c1)OCO2`: the solubility result in series [1] was “soluble”. In addition, the inhibition in series [2] and in series [3] was 0% throughout.
Regarding `O=C(/C=C/c1ccc(Cl)cc1)c1ccc2ccccc2c1`, in series [1], the solubility result was “soluble”. Also, the inhibition was found to be 13% in series [2] and 27% in series [3].
Turning to `COc1ccc(/C=C/C(=O)c2ccc3c(c2)OCO3)cc1`, in series [1], the solubility result was “soluble”. For the same molecule, the inhibition in series [2] was 17%; in series [3], 11%.
Taken in the same sequence, the figures for `COc1cccc(/C=C/C(=O)c2ccc3ccccc3c2)c1` were “soluble”, 10% and 0%.
Taken in the same sequence, the figures for `O=C(/C=C/c1ccc(F)cc1)c1ccc2ccccc2c1` were “soluble”, 13% and 14%.
